Measured values from PMC7541604 (Clinical cancer research : an official journal of the …, 2020).
Several values for one entry are separate records, joined by “and”; a condition that tells them apart may be missing. Equal entries are not always repeated.

Experiments:
Type in all cases: in vivo, human
[1] = system: tumor epichaperome formations (epichaperome/HSP90); experiment: 124I-PU-H71 PET/CT tumor imaging in cancer patients
Procedure, shortened: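 Adults with solid malignancy or lymphoma received 201±12 MBq tracer IV over 1-2 min, no contrast, with SSKI thyroid blockade. PET-CT was done at 3-4 and 20-24 h post-injection, with 45-60 min emission and OSEM reconstruction (decay, attenuation, scatter corrected). The highest-SUV tumor per patient gave SUVpeak (mean voxel SUV in the 1-cm3 sphere of highest uptake, mass-normalized). Tumor:bloodpool and tumor:muscle ratios were compared at 4 vs 24 h by Wilcoxon signed-rank.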

[2] = Whole blood and plasma radioassay of tracer clearance
Procedure, shortened: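 Tracer was injected IV over 1-2 min and blood drawn through a separate peripheral line at 10, 20 and 30 min and 1-2 or 3-4 h, plus 20-24 h in a subset (n=7). Whole blood and/or plasma were radioassayed by well counter. α and β half-lives came from biexponential fits, summarized as geometric mean. Plasma exposure was expressed as %ID·g·h/mL from 10 min to 4 h.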

[3] = Plasma radioHPLC analysis of tracer metabolism; conditions: for Relative amount in plasma supernatant, GM: % of total activity of identified radioHPLC peaks
[4] = PET/CT tracer biodistribution in normal organs
Procedure, shortened: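 Patients received 201±12 MBq tracer IV, with SSKI taken ≥2 h before and daily for two weeks. PET-CT ran skull vertex to proximal thighs at 3-4 and 20-24 h post-injection, with CT for attenuation correction and anatomic localization. Mean SUV was measured in normal organs, including aortic blood pool, humerus, axial skeleton and brain, at 4 and 24 h (n=30).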

[5] = PET-derived urinary and biliary tracer excretion
Procedure, shortened: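 Serial PET, with bisacodyl 15 mg orally on three nights post-injection: at each time-point, 3D VOIs measured total activity in the urinary bladder and in the hepatobiliary tree plus bowel. Tracer lost by voiding or defecation was tracked from whole-FOV activity on decay-corrected serial scans, normalized to total activity on the initial scan immediately post-injection.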

[6] = Clinical safety monitoring incl. serum TSH; conditions: microdose tracer 201±12 MBq, <25 μg IV, n=30 patients
Procedure, shortened: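 Microdose tracer was given IV after seven drops SSKI orally ≥2 h pre-injection, repeated daily for two weeks. Serum TSH was measured <1 week pre-injection as baseline and again 6-12 months post-injection. Toxicity signs and symptoms were checked at each imaging time-point, and patients reported adverse symptoms over the following 30 days.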

[7] = 4 hours post-injection, across patient population
[8] = one table row per patient, PET 4 h post-injection
[9] = one table row per patient, PET 24 h post-injection
[10] = patients, IV bolus, geometric mean

**Q.** Which results are given for `CC(C)NCCCn1c(Sc2cc3c(cc2I)OCO3)nc2c(N)ncnc21` [^124I-PU-H71]?
**A.** Tumor:bloodpool ratio of radiotracer concentrations, average/SD [1, 7]: 3.2± 3.0; Tumor:bloodpool ratio of radiotracer concentrations, maximum [1, 7]: up to 14.4; Tumor:bloodpool SUV ratio ([1]; 24 h, person, stage IV pancreatic cancer (Fig. 1)): 19.8; Tumor:bloodpool ratio of radiotracer concentrations, average/SD ([1]; 24 hours post-injection, across patient population): 3.9 ± 4.4; 24-hour tumor SUV average/SD ([1]; between patients): 0.9 ± 0.8; 24-hour tumor SUV coefficient of variation ([1]; between patients): 88.9%; 24-hour tumor SUV range ([1]; between patients): 0.1-3.8; Patients in whom PU-H71-avid tumors were detected ([1]; n=26 evaluable patients, PET at 24 h): 58%; T:B 4 h (tumor:blood pool SUVpeak ratio) [1, 8]: 1.8 and 3.1 and 14.4 and 6.1 and 1.5 and 1.2 and 2.2 and 2.7 and 0.9 and 5.0 and 2.5 and 4.2 and 1.6 and 1.3 and 2.9 and 2.1 and 9.6 and 1.7 and 3.6; T:M 4 h (tumor:muscle SUV ratio) [1, 8]: 1.8 and 6.0 and 22.0 and 5.1 and 2.1 and 1.2 and 2.8 and 1.9 and 2.4 and 5.3 and 2.0 and 1.0 and 5.4 and 4.0 and 3.3 and 5.2 and 3.0 and 3.8 and 1.5 and 7.7 and 2.7 and 4.9; Tumor SUV 4 h (SUVpeak) [1, 8]: 1.1 and 1.6 and 11.0 and 2.5 and 0.64 and 0.8 and 0.7 and 0.9 and 3.4 and 1.7 and 3.2 and 2.1 and 1.3 and 1.8 and 2.7 and 1.5 and 2.2 and 1.2; T:B 24 h (tumor:blood pool SUVpeak ratio) [1, 9]: 1.0 and 5.6 and 13.1 and 1.7 and 4.0 and 0.6 and 3.0 and 1.2 and 3.2 and 0.9 and 5.1 and 2.4 and 19.8 and 0.7 and 1.8 and 1.3 and 3.6 and 5.9 and 2.3 and 7.8 and 4.8; T:M 24 h (tumor:muscle SUV ratio) [1, 9]: 1.6 and 11.2 and 20.0 and 8.0 and 6.7 and 1.2 and 6.0 and 2.3 and 1.5 and 6.4 and 1.0 and 1.1 and 8.8 and 2.1 and 6.2 and 2.5 and 4.6 ^****** and 1.4 and 3.3 and 5.6 and 5.2 and 17.5 and 1.3 and 5.1; Tumor SUV 24 h (SUVpeak) [1, 9]: 0.3 and 0.6 and 3.8 and 0.8 and 0.4 and 0.1 and 0.2 and 1.0 and 0.7 and 1.8 and 1.1 and 1.6 and 0.5 and 1.3 and 0.9 and 2.1 and 1.5; Decrease of tumor SUV between 4 to 24 hours ([1]; overall): 1.0±1.4 SUV units; Decrease of tumor SUV between 4 to 24 hours, range ([1]; overall): −25.0 to +87.5%; Decrease of tumor SUV between 4 to 24 hours, mean ± SD ([1]; overall, p=0.00002): 50.7 ± 27.0%; Increase of tumor:bloodpool SUV ratio between 3 and 24 h ([1]; person, stage IV pancreatic cancer (Fig. 1)): 371%; Median increase in tumor:bloodpool SUV ratio from 4 to 24 hours ([1]; population): 4.8%; Median increase in tumor:muscle SUV ratio from 4 to 24 hours ([1]; population): 20.9%; Range of change in tumor:bloodpool SUV ratio from 4 to 24 hours ([1]; population): −72.1 to +371.4%; Range of change in tumor:muscle SUV ratio from 4 to 24 hours ([1]; population): −63.2 to +257.1%; Average increase in tumor:muscle SUV ratio from 4 to 24 hours ([1]; population, p=0.02): 52.0 ± 87.3%; Average increase in tumor:bloodpool SUV ratio from 4 to 24 hours ([1]; population, p=0.9): 25.7 ± 99.9%; Plasma AUC coefficient of variation ([2]; between patients): 36.6%; Plasma radiotracer exposure ([2]; from 10 minutes to 4 hours post-injection): 1.7±0.6 % ID•g•h/mL; Blood t1/2 α, GM [2, 10]: 7.9 min; Blood t1/2 β, GM [2, 10]: 366.2 min; Plasma t1/2 α, GM [2, 10]: 7.0 min; Plasma t1/2 β, GM [2, 10]: 264.1 min; Relative amount in plasma supernatant, GM ([3]; 10 min after tracer injection): 69.2%; Relative amount in plasma supernatant, GM ([3]; 20 min after tracer injection): 51.7%; Relative amount in plasma supernatant, GM ([3]; 30 min after tracer injection): 44.9%; Relative amount in plasma supernatant, GM ([3]; 1h after tracer injection): 32.3%; Relative amount in plasma supernatant, GM ([3]; 4h after tracer injection): 22.7%; Time by which radiotracer became predominantly radiometabolites ([3]; plasma, p.i.): ≤ 1 h; Brain uptake ([4]; PET): scant; 24-hour bloodpool SUV ([4]; average/SD, 24 hours post-injection): 0.2 ±0.1; Urinary excretion of tracer [5]: 29.5 ±10.9 %ID; Hepatobiliary excretion of tracer ([5]; bisacodyl given): 45.4 ±15.8 %ID; Adverse effects [6]: no adverse effects; Adverse effects ([6]; listed as PUH71 tracer): No signs or symptoms of adverse effects
